# Measured values published in ChEMBL document CHEMBL4118175, “Anti-allergic inflammatory components from Sanguisorba officinalis L” (Bioorg Med Chem Lett, 2018).
# Calls of active or inactive are those of the source. No cut-off for these calls is given here.
# Tests used:
# RAW264.7 [1] = experiment: Anti-inflammatory activity in mouse RAW264.7 cells assessed as reduction in LPS-stimulated COX2 protein expression at 20 uM preincubated for 2 hrs followed by LPS addition measured after 18 hrs by Western blot analysis; assay type: functional, cell-based
# Summary of the method: (§1)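 Pretreatment 2 h with samples (20 µM) then LPS 200 ng/mL for 18 h; COX-2 and iNOS protein by Western blot.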
# RBL-2H3 [2] = experiment: Cytotoxicity against rat RBL2H3 cells at 5 and 20 uM after 24 hrs by MTS assay; assay type: cell-based; details: rbl-2h3, 24 h
# Summary of the method: (§2)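 RBL-2H3 (seeded overnight) or RAW264.7 cells exposed to 5 and 20 µM samples for 24 h; viability by MTS; three independent experiments, mean ± SEM.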
# RAW264.7 [3] = experiment: Anti-inflammatory activity in mouse RAW264.7 cells assessed as inhibition of LPS-induced TNF-alpha production at 20 uM preincubated for 2 hrs followed by LPS addition measured after 24 hrs by ELISA; assay type: functional, cell-based
# Summary of the method: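 Cells pretreated 2 h with compounds (20 µM) before LPS (500 ng/mL) for 24 h; supernatant TNF-α by ELISA kit; triplicate, mean ± SEM.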
# RAW264.7 [4] = experiment: Anti-inflammatory activity in mouse RAW264.7 cells assessed as reduction in LPS-stimulated iNOS protein expression at 20 uM preincubated for 2 hrs followed by LPS addition measured after 18 hrs by Western blot analysis; assay type: functional, cell-based; summary of the method: as §1
# RBL-2H3 [5] = experiment: Anti-inflammatory activity in IgE sensitized and DNP-BSA-stimulated rat RBL2H3 cells assessed as reduction of IL4 secretion preincubated for 2 hrs followed by DNP-BSA stimulation for 18 hrs by ELISA; assay type: functional, cell-based
# Summary of the method: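 IgE-sensitized cells (overnight, 37 °C) pretreated with compounds 2 h, then challenged with 1 µg/mL DNP-BSA for 18 h; IL-4 in supernatant quantified by ELISA kit. Cells seeded in 48-well plates overnight; triplicate, mean ± SEM.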
# RAW264.7 [6] = experiment: Anti-inflammatory activity in mouse RAW264.7 cells assessed as inhibition of LPS-induced nitric oxide production preincubated for 2 hrs followed by LPS addition measured after 24 hrs by Griess method; assay type: functional, cell-based
# Summary of the method: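 Following 2 h sample pretreatment, LPS added for 24 h; supernatant NO read with Griess reagent; triplicate, mean ± SEM.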
# [7] = target: Transcription factor p65 (Homo sapiens) (UniProt Q04206); experiment: Inhibition of PMA-induced NFkappaB P65 activation (unknown origin) expressed in human HEK293T cells transfected with pNF-kappaB-SEAP preincubated for 2 hrs followed by PMA stimulation measured after overnight incubation by NFkappaB reporter gene assay; assay type: cell-based
# Summary of the method: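 293T cells carrying pNFκB-SEAP reporter plasmid, pretreated with samples then PMA-stimulated; NF-κB transcription read as SEAP; triplicate, mean ± SEM.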
# RAW264.7 [8] = experiment: Cytotoxicity against mouse RAW264.7 cells at 5 and 20 uM after 24 hrs by MTS assay; assay type: cell-based; details: raw264.7, 24 h; summary of the method: as §2
# [9] = target: Transcription factor p65 (Mus musculus) (UniProt Q04207); experiment: Inhibition of NFkappaB nuclear translocation in LPS-stimulated mouse RAW264.7 cells at 20 uM pretreated for 2 hrs followed by LPS-induction by DAPI-staining based immunofluorescence microscopic method; assay type: cell-based
# Summary of the method: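 Cells in eight-well glass chambers preincubated 2 h with samples (20 µM) or Bay 11-7082 before LPS 1 µg/mL; immunostaining with polyclonal anti-p65 and Alexa Fluor 488 secondary to view nuclear translocation.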
# RBL-2H3 [10] = experiment: Anti-inflammatory activity in PMA/A23187-stimulated rat RBL2H3 cells assessed as reduction of beta-hexosaminidase secretion preincubated for 1 hr followed by PMA/A23187 stimulation for 1 hr using 4-nitrophenyl-N-acetyl-beta-D-glucosaminide substrate; assay type: functional, cell-based
# Summary of the method: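 After overnight plating, cells pretreated 1 h then stimulated with 30 ng/mL PMA plus 350 ng/mL A23187 for 1 h; supernatants collected for β-hexosaminidase detection; triplicate, mean ± SEM.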
# RBL-2H3 [11] = experiment: Anti-inflammatory activity in PMA/A23187-stimulated rat RBL2H3 cells assessed as reduction of IL4 secretion preincubated for 2 hrs followed by PMA/A23187 stimulation for 18 hrs by ELISA; assay type: functional, cell-based
# Summary of the method: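 Cells plated overnight, pretreated 2 h, then stimulated with 30 ng/mL PMA plus 350 ng/mL A23187 for 18 h; supernatant IL-4 by ELISA kit; triplicate, mean ± SEM.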
# Chain of Transcription factor p65 (Homo sapiens) (Q04206 whole entry): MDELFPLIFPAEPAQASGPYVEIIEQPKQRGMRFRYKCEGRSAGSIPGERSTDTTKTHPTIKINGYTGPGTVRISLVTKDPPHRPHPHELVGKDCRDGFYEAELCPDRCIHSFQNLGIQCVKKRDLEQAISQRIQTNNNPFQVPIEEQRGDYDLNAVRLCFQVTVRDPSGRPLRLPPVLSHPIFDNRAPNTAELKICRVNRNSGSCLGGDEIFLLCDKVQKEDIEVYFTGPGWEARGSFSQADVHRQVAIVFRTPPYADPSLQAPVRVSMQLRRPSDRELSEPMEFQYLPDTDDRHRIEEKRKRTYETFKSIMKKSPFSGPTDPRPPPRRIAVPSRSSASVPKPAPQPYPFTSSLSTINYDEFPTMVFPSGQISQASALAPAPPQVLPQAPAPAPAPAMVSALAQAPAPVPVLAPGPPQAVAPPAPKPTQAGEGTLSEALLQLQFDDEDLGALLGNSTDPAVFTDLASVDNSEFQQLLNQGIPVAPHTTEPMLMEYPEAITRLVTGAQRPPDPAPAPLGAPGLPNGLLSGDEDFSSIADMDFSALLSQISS
# Chain of Transcription factor p65 (Mus musculus) (Q04207 whole entry): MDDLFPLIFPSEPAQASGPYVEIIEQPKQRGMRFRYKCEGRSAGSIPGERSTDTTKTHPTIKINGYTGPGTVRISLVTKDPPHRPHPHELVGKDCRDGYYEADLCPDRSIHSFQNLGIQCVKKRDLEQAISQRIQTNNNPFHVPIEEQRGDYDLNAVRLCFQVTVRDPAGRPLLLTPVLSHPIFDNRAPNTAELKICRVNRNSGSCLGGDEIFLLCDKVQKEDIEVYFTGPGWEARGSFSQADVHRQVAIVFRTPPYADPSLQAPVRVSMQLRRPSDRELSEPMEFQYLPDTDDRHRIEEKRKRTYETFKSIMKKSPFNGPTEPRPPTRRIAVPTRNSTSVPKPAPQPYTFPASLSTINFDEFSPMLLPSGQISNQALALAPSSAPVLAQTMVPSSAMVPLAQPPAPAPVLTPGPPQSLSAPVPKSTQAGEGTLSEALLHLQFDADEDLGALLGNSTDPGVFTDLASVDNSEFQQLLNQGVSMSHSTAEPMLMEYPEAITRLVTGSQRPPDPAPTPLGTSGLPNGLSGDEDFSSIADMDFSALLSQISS
Structure (SMILES),Activity (RAW264.7 [1]),Activity (RBL-2H3 [2]),Activity (RAW264.7 [3]),Activity (RAW264.7 [4]),Activity (RBL-2H3 [5]),Activity (RAW264.7 [6]),inhibition [7],Activity (RAW264.7 [8]),NFkappaB nuclear translocation inhibition (qualitative call) [9],Activity (RBL-2H3 [10]),Activity (RBL-2H3 [11])
Cc1ccc(-c2cc(C(F)(F)F)nn2-c2ccc(S(N)(=O)=O)cc2)cc1,Active,–,–,–,–,–,–,–,–,–,–
CC(CCCC(C)(C)O)CCO[C@@H]1O[C@H](CO[C@@H]2O[C@@H](CO)[C@H](O)[C@H]2O)[C@@H](O)[C@H](O)[C@H]1O (stereo not given in full),Active,Non-Toxic,Active,Active,Dose-dependent effect,Active,Dose-dependent effect,Non-Toxic,Active,Active,Dose-dependent effect
C[C@@H]1CC[C@]2(C(=O)O)CC[C@]3(C)C(=CC[C@@H]4[C@@]5(C)CC[C@H](O[C@@H]6OC[C@H](O)[C@H](O)[C@H]6O)C(C)(C)[C@@H]5CC[C@]43C)[C@@H]2[C@]1(C)O,–,Non-Toxic,Active,–,Dose-dependent effect,Active,Dose-dependent effect,Non-Toxic,Active,Active,Dose-dependent effect
COc1cc2c(=O)oc3c(OC)c(OC)cc4c(=O)oc(c1O)c2c34,–,Toxic,–,–,–,–,–,Toxic,–,–,–
C=CCc1ccc(O[C@@H]2O[C@H](CO[C@@H]3OC[C@@H](O)[C@H](O)[C@H]3O)[C@@H](O)[C@H](O)[C@H]2O)cc1,Active,Non-Toxic,Active,Active,Dose-dependent effect,Active,–,Non-Toxic,–,Active,Dose-dependent effect
CC1=C2C3=CC[C@@H]4[C@@]5(C)CC[C@H](O[C@@H]6OC[C@H](O)[C@H](O)[C@H]6O)C(C)(C)[C@@H]5CC[C@@]4(C)[C@]3(C)CC[C@@]2(C(=O)O[C@@H]2O[C@H](CO)[C@@H](O)[C@H](O)[C@H]2O)CC[C@H]1C,Active,Non-Toxic,Active,Active,Dose-dependent effect,Active,Dose-dependent effect,Non-Toxic,Active,Active,Dose-dependent effect
Cc1ccc(S(=O)(=O)/C=C/C#N)cc1,–,–,–,–,–,–,–,–,Active,–,–
C[C@@H]1CC[C@]2(C(=O)O[C@@H]3O[C@H](CO)[C@@H](O)[C@H](O)[C@H]3O)CC[C@]3(C)C(=CC[C@@H]4[C@@]5(C)C[C@@H](O)[C@@H](O)C(C)(C)[C@@H]5CC[C@]43C)[C@@H]2[C@]1(C)O,–,Non-Toxic,Active,–,Dose-dependent effect,–,–,Non-Toxic,–,Active,Dose-dependent effect
